# Results taken from ChEMBL document CHEMBL3046177, “Plant growth inhibitory activity of p-hydroxyacetophenones and tremetones from Chilean endemic Baccharis species and some analogous: a comparative study” (J Agric Food Chem, 2002).
# Active and inactive are the calls of the source. The calls are words filed in the database; no cut-off is given here.
# Legend:
# Lolium multiflorum [1] = experiment: Phytotoxicity against Lolium multiflorum (Italian ryegrass) assessed as inhibition of seed respiration during germination after 24 hr; assay type: functional, organism-based
# Outline: (§1)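 Oxygen uptake of germinating seeds measured polarographically with a Clark-type electrode at 25 °C in a nonilluminated cell over 5 and 10 min, at several compound concentrations. Expressed as percent of control (100%). Three experiments; RI50 from Probit analysis.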
# Lactuca sativa [2] = experiment: Phytotoxicity against Lactuca sativa (lettuce) assessed as inhibition of seed germination after 48 hr; assay type: functional
# Outline: (§2)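 Seeds of uniform size on Whatman No.1 filter paper in 85 mm Petri dishes, wetted with 8 or 10 mL deionized water or test solution (MeOH < 1%); controls got matching water/methanol. Sealed, incubated at 28 °C in the dark, scored at 48 h intervals; germination = 1 mm radicle extrusion. Three replicates.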
# [3] = tested on: Lolium multiflorum (ryegrass); experiment: Phytotoxicity against Lolium multiflorum (ryegrass) assessed as inhibition of seed germination at 500 uM after 48 hr
# Physalis ixocarpa [4] = experiment: Phytotoxicity against Physalis ixocarpa assessed as inhibition of seed respiration during germination after 24 hr; assay type: functional, organism-based; outline: as §1
# Physalis ixocarpa [5] = experiment: Increase of shoot development during seeding stage in Physalis ixocarpa up to 50 uM after 120 hr; assay type: functional, organism-based
# Outline: (§3)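 Petri-dish seedling assay on filter paper wetted with test solution (MeOH < 1%), 28 °C in the dark. Coleoptile/hypocotyl and root lengths of all germinated seeds measured after 120 h, then plants dried to constant weight at 40 °C. Three replicates; 50% inhibitory concentrations by Probit analysis of percent inhibition versus concentration.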
# Lactuca sativa [6] = experiment: Phytotoxicity against Lactuca sativa (lettuce) assessed as inhibition of root development during seeding stage after 120 hr; assay type: functional, organism-based; details: read-out: I50; outline: as §3
# Trifolium pratense [7] = experiment: Phytotoxicity against Trifolium pratense (red clover) assessed as inhibition of seed respiration during germination after 24 hr; assay type: functional, organism-based; outline: as §1
# Trifolium pratense [8] = experiment: Phytotoxicity against Trifolium pratense (red clover) assessed as inhibition of shoot development during seeding stage after 120 hr; assay type: functional, organism-based; details: read-out: I50; outline: as §3
# Lolium multiflorum [9] = experiment: Phytotoxicity against Lolium multiflorum (Italian ryegrass) assessed as inhibition of shoot development during seeding stage after 120 hr; assay type: functional, organism-based; details: read-out: I50; outline: as §3
# Lactuca sativa [10] = experiment: Phytotoxicity against Lactuca sativa (lettuce) assessed as inhibition of seed respiration during germination after 24 hr; assay type: functional, organism-based; outline: as §1
# Trifolium pratense [11] = experiment: Increase of root development during seeding stage in Trifolium pratense (red clover) at 50 to 300 uM after 120 hr; assay type: functional, organism-based; outline: as §3
# Lolium multiflorum [12] = experiment: Phytotoxicity against Lolium multiflorum (Italian ryegrass) assessed as inhibition of root development during seeding stage after 120 hr; assay type: functional, organism-based; details: read-out: I50; outline: as §3
# Physalis ixocarpa [13] = experiment: Phytotoxicity against Physalis ixocarpa assessed as inhibition of shoot development during seeding stage after 120 hr; assay type: functional, organism-based; details: for IC50: read-out: I50; outline: as §3
# Lolium multiflorum [14] = experiment: Phytotoxicity against Lolium multiflorum (Italian ryegrass) assessed as inhibition of seed germination after 48 hr; assay type: functional; outline: as §2
# Physalis ixocarpa [15] = experiment: Phytotoxicity against Physalis ixocarpa assessed as inhibition of root development during seeding stage after 120 hr; assay type: functional, organism-based; details: for IC50: read-out: I50; outline: as §3
# Lolium multiflorum [16] = experiment: Increase of seed respiration during germination in Lolium multiflorum (Italian ryegrass)at 30 uM; assay type: functional, organism-based; outline: as §1
# Trifolium pratense [17] = experiment: Phytotoxicity against Trifolium pratense (red clover) assessed as inhibition of root development during seeding stage after 120 hr; assay type: functional, organism-based; details: read-out: I50; outline: as §3
# Physalis ixocarpa [18] = experiment: Phytotoxicity against Physalis ixocarpa assessed as inhibition of seed germination after 48 hr; assay type: functional; outline: as §2
# Lactuca sativa [19] = experiment: Increase of root development during seeding stage in Lactuca sativa (lettuce) at 50 to 300 uM after 120 hr; assay type: functional, organism-based; outline: as §3
# Lolium multiflorum [20] = experiment: Phytotoxicity against Lolium multiflorum (Italian ryegrass) assessed as inhibition of seed germination at 500 uM after 48 hr; assay type: functional; outline: as §2
# Trifolium pratense [21] = experiment: Increase of shoot development during seeding stage in Trifolium pratense (red clover) at 200 uM after 120 hr; assay type: functional, organism-based; outline: as §3
# Lactuca sativa [22] = experiment: Phytotoxicity against Lactuca sativa (lettuce) assessed as inhibition of shoot development during seeding stage after 120 hr; assay type: functional, organism-based; details: read-out: I50; outline: as §3
# Trifolium pratense [23] = experiment: Phytotoxicity against Trifolium pratense (red clover) assessed as inhibition of seed germination after 48 hr; assay type: functional; outline: as §2
# Lolium multiflorum [24] = experiment: Phytotoxicity against Lolium multiflorum (Italian ryegrass) assessed as inhibition of seed respiration during germination at 300 to 500 uM after 24 hr; assay type: functional, organism-based; outline: as §1
# Spinacia oleracea [25] = experiment: Inhibition of H+ uptake in Spinacia oleracea (spinach) chloroplasts; assay type: functional; details: for IC50: read-out: I50
# Outline: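 Spinach thylakoids (from isolated chloroplasts, in sorbitol/tricine/MgCl2/NaCl buffer, pH 7.8) in 100 mM sorbitol, 5 mM MgCl2, 10 mM KCl, 1 mM Na+-tricine, pH 8, with 50 µM methyl viologen. Illuminated at 20 °C through 1% CuSO4 filter. H+ uptake recorded as pH rise from 8.0 to 8.1 with combination microelectrode on expanded scale.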
# Physalis ixocarpa [26] = experiment: Phytotoxicity against Physalis ixocarpa assessed as inhibition of seed respiration during germination after 72 hr; assay type: functional, organism-based; details: read-out: I50; outline: as §1
# Phaseolus vulgaris = experiment: Inhibition of mitochondrial respiration in Phaseolus vulgaris root mitochondria assessed as reduction of oxygen uptake; assay type: functional; details: read-out: I50
# Outline: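 Mitochondria from roots of 72 h dark-grown (28 °C) bean seedlings, Percoll-gradient purified, 0.3-0.5 mg protein (Bradford) per run; integrity checked with HCN. Compounds in 0.5% methanol added after a constant state 3 rate with […] was reached. O2 uptake by Clark electrode; control is mitochondria with 0.5% MeOH. Three experiments; I50 by Probit.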
# Lactuca sativa [27] = experiment: Phytotoxicity against Lactuca sativa (lettuce) assessed as inhibition of seed respiration during germination after 72 hr; assay type: functional, organism-based; details: read-out: I50; outline: as §1
# Spinacia oleracea [28] = experiment: Inhibition of ATP synthesis in Spinacia oleracea (spinach) chloroplasts; assay type: functional
# Outline: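 Spinach thylakoids in 100 mM sorbitol, 5 mM MgCl2, 10 mM KCl, 1 mM Na+-tricine, pH 8, with 50 µM methyl viologen as Hill-reaction electron acceptor. Illuminated at 20 °C through 1% CuSO4 filter. ATP synthesis measured titrimetrically.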
# Trifolium pratense [29] = experiment: Phytotoxicity against Trifolium pratense (red clover) assessed as inhibition of seed respiration during germination after 72 hr; assay type: functional, organism-based; details: read-out: I50; outline: as §1
# Lolium multiflorum [30] = experiment: Phytotoxicity against Lolium multiflorum (Italian ryegrass) assessed as inhibition of seed respiration during germination after 72 hr; assay type: functional, organism-based; details: read-out: I50; outline: as §1
# [31] = tested on: Radical scavenging activity; experiment: Antioxidant activity assessed as DPPH free radical scavenging activity after 30 min by TLC autographic assay; assay type: functional; details: in the assay text read “spectrophotometric assay” for “TLC autographic assay”; read-out: I50
# [32] = Antioxidant activity assessed as inhibition of bleaching of water soluble crocin measured every 5 min by spectrophotometric analysis; assay type: functional
# Outline: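 Aqueous mixture of 10 µM crocin, 1 mM t-BuOOH and 0.5 M t-BuOH with serial dilutions of test compound, placed under UV254 light; crocin bleaching (absorbance decrease) and fluorescence emission at 440 and 470 nm followed every 5 min. Three experiments, mean ± SEM.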
Structure (SMILES),I50 (Lolium multiflorum [1]),GI50 (Lactuca sativa [2]) [µM],inhibition at 500 µM [3] [%],I50 (Physalis ixocarpa [4]),IC50 (Lactuca sativa [6]) [µM],I50 (Trifolium pratense [7]),IC50 (Trifolium pratense [8]) [µM],IC50 (Lolium multiflorum [9]) [µM],I50 (Lactuca sativa [10]),IC50 (Lolium multiflorum [12]) [µM],IC50 (Physalis ixocarpa [13]) [µM],GI50 (Lolium multiflorum [14]) [µM],IC50 (Physalis ixocarpa [15]) [µM],IC50 (Trifolium pratense [17]) [µM],GI50 (Physalis ixocarpa [18]),inhibition at 500 µM (Lolium multiflorum [20]) [%],IC50 (Lactuca sativa [22]) [µM],GI50 (Trifolium pratense [23]) [µM],inhibition (Spinacia oleracea [25]),IC50 (Spinacia oleracea [25]) [µM],also measured
C=C(C)[C@H]1Cc2c(ccc(C(C)=O)c2OC(C)=O)O1 [4-ACETYL TREMETONE],inactive,85.5,30,inactive,87.5,inactive,45,87.5,inactive,82.1,65.5,79.9,70.1,45,55.2 µM,30,89.5,40,,,Activity (Physalis ixocarpa [5]): Active; Activity (Trifolium pratense [11]): Active; Activity (Lolium multiflorum [16]): Active; Activity (Lactuca sativa [19]): Active; Activity (Trifolium pratense [21]): Active; Activity (Lolium multiflorum [24]): Active
COc1ccc(C(C)=O)cc1 [P-METHOXY-ACETOPHENONE],,51.2,,,44.3,,120,17.9,,18.9,20.1,18.1,20.5,126,23.5 µM,,49.5,126,Dose-dependent effect,65.7,IC50 (Physalis ixocarpa [26]): 54.6 µM; IC50 (Phaseolus vulgaris): 152 µM; IC50 (Lactuca sativa [27]): 55.9 µM; inhibition (Spinacia oleracea [28]): Dose-dependent effect; IC50 (Trifolium pratense [29]): 57.6 µM; IC50 (Lolium multiflorum [30]): 40 µM
O=C1C(O)=C(O)C(=O)C(O)=C1O [TETROQUINONE],,,,,,,,,,,,,,,,,,,,,IC50 [31]: 9.37 µM
"CC(=O)c1ccc2c(c1)CC(C1(C)CO1)O2 (stereo not given) [10,11-EPOXY TREMETONE]",,36.1,,,33.8,,14.3,65.9,,72.6,5.8,65.6,15.7,16.2,19.2 µM,,33,22.3,Dose-dependent effect,40.7,IC50 (Physalis ixocarpa [26]): 57.5 µM; IC50 (Phaseolus vulgaris): 109 µM; IC50 (Lactuca sativa [27]): 58 µM; inhibition [32]: Active; inhibition (Spinacia oleracea [28]): Dose-dependent effect; IC50 (Trifolium pratense [29]): 49.1 µM; IC50 [31]: 62.6 µM; IC50 (Lolium multiflorum [30]): 67.9 µM
CC(=O)c1ccccc1 [ACETOPHENONE],inactive,47,30,inactive,45.7,inactive,137,126,inactive,128,,128,,134,inactive,30,49.5,137,,,I50 (Physalis ixocarpa [13]): inactive; I50 (Physalis ixocarpa [15]): inactive
